The test system of assay [1] is KDM5B PHD3 finger. Kind of assay: 1H,15N HSQC NMR titration, KDM5B PHD3. The note with it: WT PHD3; 1H,15N HSQC titration, 298K, 0.1 mM protein, 12-mer peptides. The class given is binding, human. In short, it runs like this:
(§1)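 1H,15N HSQC titration of uniformly 15N-labeled PHD3 at 0.1 mM, wild type or mutated (including D1506R). Spectra recorded with increasing concentrations of 12-mer histone tail peptides and superimposed. Per-residue normalized chemical shift changes calculated as Δδ = √[(ΔδH)² + (ΔδN/5)²].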

A further assay concerns the target T1, KDM5B PHD1 finger (Homo sapiens, UniProt Q9UGL1).
T1 sequence (Q9UGL1 309-359 limits assumed): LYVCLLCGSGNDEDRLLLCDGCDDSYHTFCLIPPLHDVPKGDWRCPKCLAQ
Kind of assay: 1H,15N HSQC NMR titration, KDM5B PHD1. It counts as binding. The note with it: WT PHD1; NMR spectra, 298K, 0.1 mM 15N-labeled protein, 12-mer peptide. The method in brief:
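Uniformly 15N-labeled wild-type PHD1 at 0.1 mM; 1H,15N HSQC spectra recorded over increasing concentrations of 12-mer histone tail peptides. Normalized shift change Δδ = √[(ΔδH)² + (ΔδN/5)²] in ppm. Kd obtained by nonlinear least-squares fit of Δδ against peptide and protein concentrations to a quadratic binding equation.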

Assay [2] deals with KDM5B PHD3 finger. Kind of assay: Tryptophan fluorescence titration, KDM5B PHD3. As to conditions: WT PHD3; NMR and fluorescence spectroscopy. The class given is binding, human. The method in brief: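 Tryptophan fluorescence at 25 °C: PHD3 in PBS titrated with increasing histone peptide concentrations. Excitation 295 or 280 nm; emission scanned 305–405 nm in 0.5 nm steps with 1 s integration; three scans averaged. Kd from nonlinear least-squares fit of intensity change to a quadratic binding equation; mean of three separate experiments, error as standard deviation.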

The test system of assay [3] is KDM5B PHD3 mutants (W1502, W1512, D1506R). As to the kind of experiment: Binding to KDM5B PHD3 mutants. The note with it: Fig. 6c-e. Set-up: species or system human. The method in brief:
as §1

As for “H3K4me2: H3K4me2 peptide, residues 1-12 of H3, dimethylated lysine 4”, the “pattern of chemical shift changes in HSQC spectra of PHD3” value (shortened to “pattern of chemical shift changes”) in the assay on KDM5B PHD3 finger [1] is “almost identical pattern of chemical shift changes”.

With “H3K4me1: H3K4me1 peptide, residues 1-12 of H3, monomethylated lysine 4”, the “pattern of chemical shift changes” value in the assay on KDM5B PHD3 finger [1] is given as “almost identical pattern of chemical shift changes”.

Regarding “H3K4me3: trimethylated H3K4me3 peptide, 12-mer histone tail peptide; biotinylated in pull-downs”, the affinity of association entry in the assay with KDM5B PHD1 finger was “almost negligible association in the mM range of affinities”. Besides, the “preference of PHD3 among H3K4me3/2/1/0” value with KDM5B PHD3 finger [2] is given as “only slight preference for the trimethylated state of H3K4”. For the same substance, in the assay with KDM5B PHD3 finger [1], the “pattern of chemical shift changes” value is “almost identical pattern of chemical shift changes”. In addition, the “interaction with PHD3 D1506R mutant” value in assay [3] (acidic D1506 replaced with an arginine) is “reduced it”. For the same substance, the “interaction with PHD3 W1502 and W1512 mutants” value in assay [3] (mutation of W1502 and W1512) was “disrupted interaction”.
